The values below come from ChEMBL document CHEMBL3232844, “Synthesis and structure activity relationships of schweinfurthin indoles” (2014).

The assay concerns SF-295. In words: Cytotoxicity against human SF295 cells. As to conditions: read-out: GI50. Format: functional. In a few lines: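 Tested in a 60-cell-line human tumor panel screen; the read-out is growth inhibition, reported as GI50 for each cell line.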

As for `COc1cc(/C=C/c2cc(O)c(CC=C(C)C)c(O)c2)cc2c1O[C@]1(C)CC[C@@H](O)C(C)(C)[C@H]1C2` [SCHWEINFURTHIN F], the GI50 was under 36 nM. Consider `CC(C)=CCc1c(O)cc(/C=C/c2cc(O)c3c(c2)C[C@@H]2C(C)(C)[C@H](O)CC[C@@]2(C)O3)cc1O` [SCHWEINFURTHIN G], for which the GI50 is 10 nM.
